From paper PMC3064745 (Immunity, 2011)
Read-outs that look alike come from different tables or passages of the source.

Legend:
NKT cells [1] = conditions: ICS at 2 and 6 hours after in vivo challenge, compared to α-GalCer; ref Sullivan et al 2010; cited from earlier work
NKT cells [2] = test: IFN-γ production by NKT cells, intracellular cytokine staining; type: cell-based, mouse; conditions: 100 ng/ml, 8h stimulation, ICS
Procedure, shortened: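 NKT-enriched thymocytes were cultured for 8h with Jα18−/− splenocytes pulsed with 100 ng/ml glycolipid, with GolgiStop for the last 4h. Cells were surface stained, fixed, permeabilised and stained with anti-IFN-γ. Readout was percent IFN-γ⁺ among α-GalCer-CD1d tetramer⁺ cells. Data representative of 4 experiments.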

NKT cells [3] = test: Cytokines in culture supernatant, cytometric bead array; type: cell-based, mouse; conditions: 100 ng/ml, 8h stimulation
Vβ7+ NKT cells = test: Vβ usage of NKT cells after 3 days of in vitro proliferation; type: cell-based, mouse; conditions: Vβ usage by cell division peak
Procedure, shortened: (§1)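 Jα18−/− mouse splenocytes were pulsed overnight with glycolipid plus IL-2 (100 U/ml), then spun through FCS and resuspended to remove excess lipid. Thymocytes were NKT-enriched by complement depletion of anti-HSA/anti-CD8-labelled cells, cleared of dead cells by gradient, and labelled with CFSE […] for 10 min at 37C. Cells were co-cultured at 2:1 splenocytes:thymocytes for 72h.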

NKT cells [4] = type: cell-based, mouse; conditions: 3 d culture
Procedure, shortened: as §1

mouse Vβ8.2 NKT TCR = mouse Vβ8.2 NKT TCR (Mus musculus, UniProt P11609+Z9CWY5XBV8); test: Surface plasmon resonance of NKT TCR binding to CD1d-AGL complexes
Procedure, shortened: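 SPR used soluble mouse NKT TCR (Vα14-Jα18; Vβ8.2) injected over streptavidin-immobilised mouse CD1d loaded with glycolipid, with a reference cell of unloaded CD1d. KD was derived from equilibrium responses. Kinetic rate constants were also fitted, with t1/2 determined from the interactions.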

[5] = Serum cytokines after in vivo treatment; conditions: 20h after in vivo treatment, compared to C20:2 and OCH

mouse Vβ8.2 NKT TCR, sequence (P11609 whole entry, looked up, other chains not shown): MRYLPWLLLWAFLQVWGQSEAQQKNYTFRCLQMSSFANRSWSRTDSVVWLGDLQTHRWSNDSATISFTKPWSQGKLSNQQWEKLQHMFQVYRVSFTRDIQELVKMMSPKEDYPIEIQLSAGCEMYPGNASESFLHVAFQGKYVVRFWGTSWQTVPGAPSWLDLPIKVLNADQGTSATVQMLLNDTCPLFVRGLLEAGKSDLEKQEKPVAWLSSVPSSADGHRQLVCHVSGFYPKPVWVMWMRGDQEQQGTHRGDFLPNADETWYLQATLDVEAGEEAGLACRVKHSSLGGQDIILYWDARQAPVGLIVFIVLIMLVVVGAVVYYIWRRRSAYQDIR

Structure (SMILES)	IFN-γ producing NKT cells (NKT cells [2])	Th2 bias of cytokine production (NKT cells [3])	bias toward Vβ7 proliferation (Vβ7+ NKT cells)	NKT cell proliferation (NKT cells [4]; 1 ng/ml glycolipid)	NKT cell proliferation (NKT cells [4]; 100 ng/ml glycolipid)	also measured
CCCCCCCCCCCCCCCCCCCCCCCC(=O)N[C@@H](COC1OC(CO)C(O)C(O)C1O)[C@H](O)[C@H](O)CCCCC (stereo partly shown) [OCH, reference compound]	highest percentages of IFN-γ producing NKT cells	not apparent	loss of Vβ7^+ NKT cells with each progressive division cycle	consistently weaker in comparison to the non-truncated AGLs		Th2 bias of NKT cell cytokine production (NKT cells [1]): fails to reveal a Th2 bias; t1/2 life of the interaction, comparison in words (mouse Vβ8.2 NKT TCR): markedly longer half life when compared to that of the 3′,4″-deoxy AGL; affinity relative to the NKT TCR-CD1d-α-GalCer interaction (mouse Vβ8.2 NKT TCR; compared with the α-GalCer positive control): approximately 20%; effect on kinetic rate constants (ka, kd) (mouse Vβ8.2 NKT TCR; compared with α-GalCer, in words): impacted negatively on the association constant
CCCCC/C=C\C/C=C\CCCCCCCCCC(=O)N[C@@H](CO[C@H]1O[C@H](CO)[C@H](O)[C@H](O)[C@H]1O)[C@H](O)[C@H](O)CCCCCCCCCCCCCC [C20:2]	highest percentages of IFN-γ producing NKT cells	not apparent		barely induced NKT cell proliferation	able to induce proliferation	
CCCCCCCCCCCCCCCCCCCCCCCCCC(=O)N[C@@H](CO[C@H]1O[C@H](CO)[C@H](O)[C@H](O)[C@H]1O)[C@H](O)[C@H](O)CCCCCCCCCCCCCC [α-GalCer, α-galactosylceramide]	highest percentages of IFN-γ producing NKT cells					serum IFN-γ response [5]: more sustained IFN-γ response at 20h; Kd (mouse Vβ8.2 NKT TCR): ~59 nM; t1/2 life of the interaction (mouse Vβ8.2 NKT TCR; NKT TCR-CD1d-glycolipid interaction): approximately 20 s
CCCCC/C=C\C/C=C\CCCCCCCCCC(=O)N[C@@H](CO[C@H]1O[C@H](CO)[C@@H](O)[C@H](O)[C@H]1O)[C@H](O)[C@H](O)CCCCCCCCCCCCCC [α-GlcCer (C20:2)]	least IFN-γ production of all		showed a Vβ7 bias	barely induced NKT cell proliferation	able to induce proliferation	bias toward Vβ7 proliferation (Vβ7+ NKT cells; listed as α-GlcCer): progressively enriched with each division cycle
CCCCCCCCCCCCCCCCCCCCCCCCCC(=O)N[C@@H](CO[C@H]1O[C@H](CO)C[C@H](O)[C@H]1O)[C@H](O)CCCCCCCCCCCCCCC [4′,4″-deoxy-α-GalCer]	less potent inducers of IFN-γ production		showed a Vβ7 bias			
CCCCCCCCCCCCCCCCCCCCCCCCCC(=O)N[C@@H](CO[C@H]1O[C@H](CO)C[C@H](O)[C@H]1O)[C@H](O)[C@H](O)CCCCCCCCCCCCCC [4′-deoxy-α-GalCer]	less potent inducers of IFN-γ production		showed a Vβ7 bias			
